Assay [1] has as its system HEK293. The assay can be described thus: Induction of cell death in HEK293 cells at 15 to 20 uM after 48 hrs by DAPI staining based fluorescence microscopy. The assay is classed as functional. Particulars: Homo sapiens.
Assay [2] concerns HEK293. Put plainly: Induction of apoptosis in HEK293 cells at 10 uM after 48 hrs by propidium iodide staining based flow cytometry (reference value: 24.26 +/- 0.8%). Type of assay: functional, Homo sapiens.
The test system of assay [3] is HEK293. The assay can be described thus: Induction of apoptosis in HEK293 cells at 20 uM after 48 hrs by propidium iodide staining based flow cytometry (reference value: 24.26 +/- 0.8%). Type of assay: functional, Homo sapiens.
The subject of assay [4] is HEK293. Put plainly: Induction of cell cycle arrest in HEK293 cells assessed as accumulation at G1 phase at 20 uM after 48 hrs by propidium iodide staining based flow cytometry (reference value: 53.21 +/- 0.8%). Type of assay: functional, Homo sapiens.
In assay [5] the test system is HEK293. Put plainly: Induction of cell cycle arrest in HEK293 cells assessed as accumulation at S phase at 5 uM after 48 hrs by propidium iodide staining based flow cytometry (reference value: 19.9 +/- 0.5%). The assay is classed as functional, Homo sapiens. On the technique in general: A flow cytometer gives signals particle by particle.
In assay [6] the test system is HEK293. Put plainly: Induction of cell cycle arrest in HEK293 cells assessed as accumulation at S phase at 15 uM after 48 hrs by propidium iodide staining based flow cytometry (reference value: 19.9 +/- 0.5%). Type of assay: functional, Homo sapiens.
Assay [7] has as its system HEK293. Put plainly: Induction of cell cycle arrest in HEK293 cells assessed as accumulation at G2/M phase at 10 uM after 48 hrs by propidium iodide staining based flow cytometry (reference value: 2.63 +/- 0.7%). Type of assay: functional, Homo sapiens.
Assay [8] relates to HEK293. The assay can be described thus: Increase in caspase-3 expression in HEK293 cells at LC50 level after 48 hrs by immunocytochemistry. Type of assay: functional, cell-based. As to conditions: Homo sapiens.
The target in assay [9] is Nuclear factor NF-kappa-B complex (Homo sapiens) (UniProt Q00653+P19838+Q04206). Put plainly: Inhibition of NFkappaB (unknown origin) expressed in HEK293 cells assessed as reduction in transcriptional activity after 48 hrs by luciferase reporter gene assay. Type of assay: cell-based. The gist of the method: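 HEK-293 at 70% confluence transfected by calcium phosphate with NF-kB luciferase ([…]) and b-Gal ([…]) plasmids, 6–8 h, then fresh serum medium 12 h; treated 48 h, lysed, luciferase read and normalized to b-galactosidase. Three independent experiments.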
(In general: A reporter such as luciferase makes a cellular process visible.)

In assay [10] the test system is HEK293. Put plainly: Increase in PARP cleavage in HEK293 cells at LC50 level after 48 hrs by Western blot method. The assay is classed as functional, cell-based. As to conditions: Homo sapiens. In general terms: A western blot detects proteins with antibodies after separation by electrophoresis.
The subject of assay [11] is HEK293. The assay can be described thus: Reduction in NFkappaB expression in p53 deficient HEK293 cells at LC50 level after 48 hrs by Western blot method. Type of assay: functional, cell-based. Particulars: Homo sapiens.
For another assay, the system named is Calf thymus DNA. The assay can be described thus: Binding affinity to calf thymus DNA at 3.33 to 20 uM after 2 hrs by UV-visible absorption spectroscopy. Type of assay: nucleic-acid assay. As to conditions: Bos taurus. The gist of the method:
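CT-DNA at fixed […] in 50 mM Tris-HCl/NaCl pH 7.5, incubated with compound for 2 h at 37 °C, scanned 200–400 nm after dilution. Spectra normalized at 230 nm. Fraction bound q from absorbance near 260 nm; Boltzmann fit, Kb as reciprocal of half-saturation concentration.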

Another assay is filed under the species Bos taurus. Put plainly: Induction of conformational changes in calf thymus DNA assessed as B-DNA conformation changes at 100 uM after 2 hrs by CD spectroscopy.

Calls of active or inactive are those of the source. The calls are words filed in the database; no cut-off is given here.

Nuclear factor NF-kappa-B complex (Homo sapiens), sequence (P19838 whole entry, looked up): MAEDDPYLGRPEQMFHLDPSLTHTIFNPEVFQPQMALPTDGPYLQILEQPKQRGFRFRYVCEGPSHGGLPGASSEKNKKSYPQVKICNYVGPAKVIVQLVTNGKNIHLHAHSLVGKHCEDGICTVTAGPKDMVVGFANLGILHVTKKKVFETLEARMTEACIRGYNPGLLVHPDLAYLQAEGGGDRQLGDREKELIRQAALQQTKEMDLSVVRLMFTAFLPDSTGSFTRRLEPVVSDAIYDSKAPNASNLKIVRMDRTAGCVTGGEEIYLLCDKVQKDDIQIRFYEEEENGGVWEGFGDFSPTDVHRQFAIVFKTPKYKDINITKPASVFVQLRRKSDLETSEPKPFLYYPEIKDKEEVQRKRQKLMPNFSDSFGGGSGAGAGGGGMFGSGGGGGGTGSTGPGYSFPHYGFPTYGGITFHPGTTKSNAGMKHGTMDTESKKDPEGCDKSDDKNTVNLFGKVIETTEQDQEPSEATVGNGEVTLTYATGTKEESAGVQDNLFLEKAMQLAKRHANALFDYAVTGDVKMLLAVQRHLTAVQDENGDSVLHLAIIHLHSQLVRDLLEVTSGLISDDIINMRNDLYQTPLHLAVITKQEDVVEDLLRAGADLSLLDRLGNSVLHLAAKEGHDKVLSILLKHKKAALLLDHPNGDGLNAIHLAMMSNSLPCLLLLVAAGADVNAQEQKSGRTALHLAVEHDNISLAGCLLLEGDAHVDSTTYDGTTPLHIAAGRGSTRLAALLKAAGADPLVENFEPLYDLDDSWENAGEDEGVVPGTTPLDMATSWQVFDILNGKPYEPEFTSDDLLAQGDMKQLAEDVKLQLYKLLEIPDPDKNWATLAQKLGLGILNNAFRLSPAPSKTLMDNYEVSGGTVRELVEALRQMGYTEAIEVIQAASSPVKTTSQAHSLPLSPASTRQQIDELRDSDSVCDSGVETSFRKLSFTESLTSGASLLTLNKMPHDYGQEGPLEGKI
Nuclear factor NF-kappa-B complex (Homo sapiens), sequence (Q00653 whole entry, looked up): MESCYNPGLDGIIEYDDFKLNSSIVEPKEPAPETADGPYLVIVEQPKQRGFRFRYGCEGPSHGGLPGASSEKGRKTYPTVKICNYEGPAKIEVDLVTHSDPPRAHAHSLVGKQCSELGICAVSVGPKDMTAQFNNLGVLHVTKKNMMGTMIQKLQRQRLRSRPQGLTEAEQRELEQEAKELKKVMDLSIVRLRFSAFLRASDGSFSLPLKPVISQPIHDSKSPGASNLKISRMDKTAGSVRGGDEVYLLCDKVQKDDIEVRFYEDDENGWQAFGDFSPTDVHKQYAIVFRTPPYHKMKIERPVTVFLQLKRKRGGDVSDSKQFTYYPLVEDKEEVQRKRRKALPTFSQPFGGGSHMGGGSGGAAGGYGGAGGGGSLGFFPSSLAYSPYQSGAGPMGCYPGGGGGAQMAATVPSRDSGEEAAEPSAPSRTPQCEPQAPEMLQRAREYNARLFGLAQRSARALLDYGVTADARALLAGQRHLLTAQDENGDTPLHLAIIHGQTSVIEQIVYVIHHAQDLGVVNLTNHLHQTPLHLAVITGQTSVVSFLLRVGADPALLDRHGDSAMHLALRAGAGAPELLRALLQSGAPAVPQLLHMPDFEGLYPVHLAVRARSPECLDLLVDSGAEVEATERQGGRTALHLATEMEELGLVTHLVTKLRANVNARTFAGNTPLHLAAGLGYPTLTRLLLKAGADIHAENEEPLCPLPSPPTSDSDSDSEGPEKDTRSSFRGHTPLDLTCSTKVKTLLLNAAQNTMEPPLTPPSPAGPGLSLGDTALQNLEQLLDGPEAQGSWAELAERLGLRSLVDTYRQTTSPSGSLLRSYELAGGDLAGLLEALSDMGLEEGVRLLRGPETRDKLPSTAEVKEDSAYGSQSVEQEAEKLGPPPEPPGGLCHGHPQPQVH
Nuclear factor NF-kappa-B complex (Homo sapiens), sequence (Q04206 whole entry, looked up): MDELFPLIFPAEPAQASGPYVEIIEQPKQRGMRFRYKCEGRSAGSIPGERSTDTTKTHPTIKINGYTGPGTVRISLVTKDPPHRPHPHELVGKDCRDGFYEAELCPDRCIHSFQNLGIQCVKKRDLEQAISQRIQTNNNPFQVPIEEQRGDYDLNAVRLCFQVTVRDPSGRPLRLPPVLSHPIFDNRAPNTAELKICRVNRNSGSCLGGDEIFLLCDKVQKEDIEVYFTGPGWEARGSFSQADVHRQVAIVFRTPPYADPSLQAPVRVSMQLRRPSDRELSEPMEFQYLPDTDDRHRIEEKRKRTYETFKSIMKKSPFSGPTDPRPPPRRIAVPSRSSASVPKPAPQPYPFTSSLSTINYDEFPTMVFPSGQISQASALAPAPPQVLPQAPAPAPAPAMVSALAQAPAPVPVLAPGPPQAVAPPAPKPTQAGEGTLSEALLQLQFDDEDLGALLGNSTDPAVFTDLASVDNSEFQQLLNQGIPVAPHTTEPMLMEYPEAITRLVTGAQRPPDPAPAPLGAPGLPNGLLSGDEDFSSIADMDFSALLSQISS

Turning to `C=C1CC[C@@H]2[C@](C)(CO)[C@H](O)CC[C@@]2(C)[C@@H]1C/C=C1/C(=O)OC[C@H]1OC(=O)CI`, the result with HEK293 [1], in the assay with HEK293 [8] and in the assay on HEK293 [10] was Active. Besides, the Activity with HEK293 [2] is reported as 74.03%; in the assay on HEK293 [3], 89.69%; with HEK293 [4] it was 7.96%; in the assay on HEK293 [5] it was 9.21%; in the assay with HEK293 [6] it was 5.67%; in the assay on HEK293 [7], 2.74%. For the same molecule, the inhibition entry in assay [9] was “Dose-dependent effect”. Besides, the outcome in the assay with HEK293 [11] and in the assay listed under Bos taurus was inactive. In addition, the Kb in the assay on Calf thymus DNA was 2.5 ×10⁵ /M.

For the origin of these results see ChEMBL document CHEMBL3352171, “Synthesis and biological evaluation of andrographolide analogues as anti-cancer agents” (Eur J Med Chem, 2014).
